Publication PMC1316110 (Nucleic Acids Research, 2005)

Legend:
[1] = biological target: T1, MtuLigA (Mycobacterium tuberculosis, UniProt P9WNV1); assay: Mode of inhibition, Michaelis-Menten / Lineweaver-Burk kinetics; type: biochemical, M.tuberculosis; settings: read-out: Km for NAD^+; absence of the inhibitor, 10% Me2SO
How it was run: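 Full-length recombinant MtuLigA (2 ng), 50 mM Tris–HCl pH 8.0, 5 mM DTT, 10 mM MgCl2, 10% Me2SO, 5′-32P-labelled nicked 40 bp duplex at 0.85 µM (saturating), NAD+ 0–50 µM, compound 0–250 or 0–450 µM; 1 h, 25°C. Ligation rate from gel scanning; Michaelis–Menten fit. Ki from apparent Km versus compound concentration. Mode from Lineweaver–Burk linear regression.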

[2] = biological target: T1, MtuLigA; type: biochemical, M.tuberculosis; settings: read-out: IC50 MtuLigA; 50 µM NAD+, 10% Me2SO, 1 h at 25°C
[3] = biological target: T2, T4 DNA ligase (Enterobacteria phage T4, UniProt P00970); assay: In vitro ligase inhibition assay, 32P-labeled nicked 40 bp DNA substrate; type: biochemical, bacteriophage T4; settings: read-out: IC50 T4Lig; 66 µM ATP, 10% Me2SO
T2 sequence (P00970 1-487): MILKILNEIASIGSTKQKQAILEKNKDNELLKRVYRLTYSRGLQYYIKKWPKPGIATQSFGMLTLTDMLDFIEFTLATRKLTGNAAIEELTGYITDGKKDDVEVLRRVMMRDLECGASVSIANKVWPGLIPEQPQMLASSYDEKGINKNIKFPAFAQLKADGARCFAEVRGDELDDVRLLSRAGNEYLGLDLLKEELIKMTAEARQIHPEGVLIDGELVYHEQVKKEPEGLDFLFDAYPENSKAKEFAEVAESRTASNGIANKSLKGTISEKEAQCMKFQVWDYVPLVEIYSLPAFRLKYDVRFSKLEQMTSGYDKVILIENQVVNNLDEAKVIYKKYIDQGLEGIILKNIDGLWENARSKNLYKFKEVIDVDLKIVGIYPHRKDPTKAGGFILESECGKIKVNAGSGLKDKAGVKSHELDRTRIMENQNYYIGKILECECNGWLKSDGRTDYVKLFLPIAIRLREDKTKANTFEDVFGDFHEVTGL

Row | Compound | Km [1] [µM] | IC50 [2] [µM] | IC50 [3] [µM]
1 | NC(=O)c1ccc[n+]([C@@H]2O[C@H](COP(=O)([O-])OP(=O)(O)OC[C@H]3O[C@@H](n4cnc5c(N)ncnc54)[C@H](O)[C@@H]3O)[C@@H](O)[C@H]2O)c1 [NAD] | 1.56 | – | –
2 | Chloroquine [Compound 6] | – | 5 ± 0.3 | 3 ± 0.2
3 | Doxorubicin [Compound 7] | – | – | 1600 ± 15
